Source: PubChem BioAssay
M1 antagonist: antagonists of rat M1 muscarinic receptor; Muscarinic acetylcholine receptor M1 (Rattus norvegicus), P08482; 64,000 compounds, 3.4% hits; CHO-M1 cells, Fluo-4 calcium, ACh EC80 antagonist mode; active compounds read low; B-score at 10 µM;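 active means calcium fluorescence response, raw or row-and-column corrected B-score, differing from the plate sample mean either way at a set confidence level, mostly lower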
SF-1 act: activators of human SF-1, primary screen, cell-based, CHO-K1, Gal4-SF-1 LBD, luciferase luminescence; Steroidogenic factor 1 (Homo sapiens), Q13285; CHO-K1 Gal4-SF-1 LBD luciferase reporter; % increase over DMSO SF-1-specific signal; activation, % at 10 µM; 65,000 compounds, 1.9% hits; AID 522, 2006;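 active means activation above the mean activation of all tested compounds plus 3 SD, cut at about 50% in these data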
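material = CHO-K1 cells with Gal4–hSF-1 LBD chimera plus Gal4-driven luciferase | compound = 10 µM single point, 1% DMSO | incubation = 20 h compound exposure at 37 °C after 1 h cell settling | measured by = SteadyLite luciferase luminescence | evaluation = percent activation relative to DMSO median and mock-transfected background | control set = DMSO negative control and −SF1 background wells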
MT1-MMP txn act: MT1-MMP promoter reporter activation – cell-based, luciferase luminescence, primary screen; 86,000 compounds, 0.16% hits; HT1080 MT1-MMP promoter luciferase reporter, overnight; active compounds read high; AID 750, 2007; activation factor at 10 µM;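 active means activation factor of at least 2 for MT1-MMP transcription at 10 µM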
M1 agonist: M1 muscarinic receptor agonists, primary screen, CHO-M1 cells, Fluo-4 calcium, agonist mode. Muscarinic acetylcholine receptor M1. 64,000 compounds, 3% hits. B-score at 10 µM. Fluo-4 calcium fluorescence; active compounds read high;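 active means fluorescence rise, raw or as B-score row- and column-corrected plate score, outside the 99.7% band of its plate's samples, either direction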
RORA act: activators of orphan receptor RORA, primary screen, cell-based, luminescence; Nuclear receptor ROR-alpha (Homo sapiens), P35398; CHO-K1 Gal4-RORA LBD luciferase reporter; percent increase over mock-subtracted basal signal; activation, % at 10 µM; 65,000 compounds, 1.5% hits;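 active means activation above the mean of all tested compounds plus 3 SD, cut at about 49% in these data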;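 further: 0% = DMSO-treated RORA cells and 100% = added signal equal to DMSO minus mock-transfected cells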
Target sequence (P35398 whole entry, looked up, the tested form may be a part): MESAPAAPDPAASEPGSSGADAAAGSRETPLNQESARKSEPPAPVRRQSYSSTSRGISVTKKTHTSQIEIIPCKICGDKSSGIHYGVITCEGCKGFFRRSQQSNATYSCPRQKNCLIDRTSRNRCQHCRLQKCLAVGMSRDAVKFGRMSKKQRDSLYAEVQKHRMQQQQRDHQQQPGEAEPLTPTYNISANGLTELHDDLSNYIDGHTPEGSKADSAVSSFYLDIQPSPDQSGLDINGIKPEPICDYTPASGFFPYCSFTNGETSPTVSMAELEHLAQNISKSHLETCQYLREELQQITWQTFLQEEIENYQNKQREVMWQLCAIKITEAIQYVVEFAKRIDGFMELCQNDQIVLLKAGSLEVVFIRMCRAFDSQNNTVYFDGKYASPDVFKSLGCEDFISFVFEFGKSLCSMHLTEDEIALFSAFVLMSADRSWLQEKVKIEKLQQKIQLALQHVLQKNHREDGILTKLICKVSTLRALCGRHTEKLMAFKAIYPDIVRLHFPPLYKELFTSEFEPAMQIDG
Numbers without * were called inactive. Shown are actives, neighbours in structure and some others; about 6.3% of the full set was active somewhere.

Results for Cc1ccc2nc(SCC(=O)c3ccc4c(c3)OCO4)[nH]c2c1 ?
MT1-MMP txn act: 1.1

What do the screens show for `Cc1nn(-c2ccc(F)cc2)c2c1cc(C#N)c1nc3ccccc3n12`?
M1 antagonist: -0.034; SF-1 act: -3; MT1-MMP txn act: 1.1; M1 agonist: 0.24; RORA act: -4

Results for Nc1ccccc1SCc1cn2ccccc2n1 ?
M1 antagonist: 0.54; SF-1 act: 30; M1 agonist: -1.3; RORA act: 49*

What do the screens show for `Cc1csc(NC(=O)CSc2nnc(-c3ccco3)n2C)n1`?
M1 antagonist: 0.29; SF-1 act: 9; MT1-MMP txn act: 1.1; M1 agonist: 0.0057; RORA act: -1

How did CC1=C(C(=O)OC(C)C)C(c2ccc(F)cc2)NC(=O)N1 (configuration not stated) do in these assays?
M1 antagonist: 0.68; SF-1 act: -13; MT1-MMP txn act: 1.2; M1 agonist: 0.094; RORA act: 1

What do the screens show for `COC(=O)c1ccc(C(NC(=O)OCc2ccccc2)/C(F)=C/[C@@H](C)C(=O)N[C@@H](CO)Cc2ccccc2)cc1` (some centres not stated)?
MT1-MMP txn act: 1.1

What do the screens show for `Cc1csc(NC(=O)c2ccc(C)c(S(=O)(=O)N3CCCCC3)c2)n1`?
M1 antagonist: -0.61; SF-1 act: -12; MT1-MMP txn act: 1.2; M1 agonist: 0.26; RORA act: -1

What do the screens show for `Cc1csc(NC(=O)Nc2cccc(Cl)c2)n1`?
M1 antagonist: 0.08; SF-1 act: 63*; MT1-MMP txn act: 1.4; M1 agonist: 1.6; RORA act: 70*

How did CCOC(=O)NC1(NC2CCCCC2)Oc2ccccc2O1 do in these assays?
M1 antagonist: -1.9; SF-1 act: 5; MT1-MMP txn act: 1.2; M1 agonist: -0.93; RORA act: -15

Results for CC(=O)CC(=O)Nc1ccccc1NC(C)=O ?
M1 antagonist: -0.045; SF-1 act: 16; MT1-MMP txn act: 1; M1 agonist: -0.11; RORA act: -4

Results for Cc1ccc(CCNC(=O)c2coc3nc4ccccc4nc23)cc1 ?
M1 antagonist: 0.042; SF-1 act: 16; MT1-MMP txn act: 1.2; M1 agonist: -1.3; RORA act: 11

How did CCn1c(CC(C)C)n[nH]c1=S do in these assays?
M1 antagonist: 0.024; SF-1 act: 0; MT1-MMP txn act: 1.2; M1 agonist: -0.22; RORA act: 0

How did COc1ccc(-c2nc(C#N)c(NCCc3ccccc3)o2)cc1OC do in these assays?
M1 antagonist: 0.15; SF-1 act: 78*; MT1-MMP txn act: 1.8; M1 agonist: 0.92; RORA act: 70*

What do the screens show for `COc1ccc(Cl)cc1NC(=O)CCN1CCN(c2ccccc2C)CC1`?
M1 antagonist: 0.18; SF-1 act: -8; MT1-MMP txn act: 1; M1 agonist: 0.069; RORA act: 8

Results for CCN(CC)C(=O)c1cc(-c2ccc(Br)cc2)on1 ?
M1 antagonist: 0.011; SF-1 act: 56*; MT1-MMP txn act: 1.6; M1 agonist: 0.13; RORA act: 18

Results for C/C(=C\c1ccccc1)C(=O)Nc1cc(C)on1 ?
MT1-MMP txn act: 1.3

How did COc1ccc(CNC(=O)NC2CCCCC2)cc1 do in these assays?
M1 antagonist: -0.19; SF-1 act: 50*; MT1-MMP txn act: 1.3; M1 agonist: 1; RORA act: 4

How did CC(C)c1cc(C(=O)Nc2sc3c(c2C#N)CCC3)no1 do in these assays?
M1 antagonist: 0.092; SF-1 act: 46; MT1-MMP txn act: 1.2; M1 agonist: -0.95; RORA act: 76*

Results for COc1ccc(OC)c(NC2c3ncccc3C(=O)N2Cc2ccco2)c1 (configuration not stated) ?
M1 antagonist: -0.13; SF-1 act: 1; MT1-MMP txn act: 1.1; M1 agonist: -0.64; RORA act: -21

What do the screens show for `CCSc1nnc(NC(=O)c2ccccc2)s1`?
M1 antagonist: 0.16; SF-1 act: 49; M1 agonist: 0.046; RORA act: 66*

How did Cc1cccc(S(=O)(=O)C(C#N)c2nc3ccccc3nc2N2CCOCC2)c1 (configuration not stated) do in these assays?
M1 antagonist: 0.14; SF-1 act: -2; MT1-MMP txn act: 1; M1 agonist: -0.82; RORA act: -21

How did COc1ccccc1NC(=O)CSc1nnc(-c2ccc(C)cc2)o1 do in these assays?
M1 antagonist: 0.15; SF-1 act: 57*; MT1-MMP txn act: 0.6; M1 agonist: 1.2; RORA act: 41

Results for CC(=O)C1=C(O)C(=O)N(c2cccc(C(=O)O)c2)C1c1ccc(F)cc1 (configuration not stated) ?
M1 antagonist: 0.056; SF-1 act: -2; MT1-MMP txn act: 1; M1 agonist: -0.085; RORA act: 8

What do the screens show for `CCN(CC)c1ccc2cc(-c3nnc(-c4ccccc4)o3)c(=O)oc2c1`?
MT1-MMP txn act: 2*

What do the screens show for `CNS(=O)(=O)c1cccc2nsnc12`?
M1 antagonist: -1.5; SF-1 act: -6; MT1-MMP txn act: 1.2; M1 agonist: 0.48; RORA act: 5

What do the screens show for `Cc1cc(C(=O)Nc2sc3c(c2C#N)CCC(C(C)(C)C)C3)no1` (configuration not stated)?
M1 antagonist: 0.41; SF-1 act: 58*; MT1-MMP txn act: 1.5; M1 agonist: -2; RORA act: -7

How did Cc1[nH]nc2c1C1(CCN(Cc3ccccc3)CC1)C(C#N)=C(N)O2 do in these assays?
M1 antagonist: 0.35; SF-1 act: 0; MT1-MMP txn act: 1.2; M1 agonist: 4.1*; RORA act: -15

How did CCc1cccc(NC(=O)Nc2cccs2)c1 do in these assays?
M1 antagonist: -0.64; SF-1 act: 32; MT1-MMP txn act: 1.7; M1 agonist: 1.5; RORA act: 63*

Results for CN(C)C(=O)CSc1nnc(C23CC4CC(CC(C4)C2)C3)o1 ?
M1 antagonist: 1.1; SF-1 act: 88*; MT1-MMP txn act: 1.2; M1 agonist: 0.36; RORA act: 18

What do the screens show for `COc1ccc(-c2nc(NC(=O)C3CCN(c4nc5ccccc5o4)CC3)sc2C)cc1`?
M1 antagonist: -0.13; SF-1 act: -2; MT1-MMP txn act: 0.9; M1 agonist: -0.48; RORA act: -21

Results for CN=Cc1cc(-c2ccccc2)sc1O ?
M1 antagonist: -0.0084; SF-1 act: 56*; MT1-MMP txn act: 1.4; M1 agonist: -0.072; RORA act: 27
